# Screening results from PubChem BioAssay.
# TROY signal inh: blocks TROY-dependent signaling in reporter cells; Q293 LMP1-TROYcd NF-kB luciferase reporter, 4 h; inhibition, % at 10 µM; 360,000 compounds, 0.98% hits;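 active means compounds whose plate-normalised and pattern-corrected inhibition of the luciferase reporter signal at the single screening dose is 50% or more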
# LGR2 antag: blocks bursicon-induced cAMP signaling via Drosophila LGR2; HEK293 LGR2, CRE-luciferase, bursicon-stimulated, 4 h; inhibition, % at 9.99 µM; 380,000 compounds, 0.35% hits;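 active means drop in luminescence signal, shown as inhibition above about 50% in the replicate tests, limit read from the data, passing the limit was not always enough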;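 further: agonist challenge used bursicon conditioned medium at about half maximal strength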
# TWEAK-Fn14 inh: blocks TWEAK-Fn14 interaction in a reporter cell assay; TWEAK-stimulated Fn14 reporter cells, luciferase luminescence, 8 h; inhibition, % at 10 µM; 360,000 compounds, 2% hits; AID 1159606; in the data active means inhibition above about 50%
# Xi reactivation: activators of X-chromosome reactivation in mouse fibroblasts; XiGFP mouse fibroblasts, % GFP-positive cells imaging, 3 d; cells co-treated with 5-aza-dC sensitizer; scaled so ellipticine positive control = 100%; AID 743238; activation, % at 7.58 µM; 360,000 compounds, 0.055% hits;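 active means mean normalized replicate activation at least 10% and every replicate at or above 10%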;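 further: 0% = median of on-plate neutral control wells and 100% = ellipticine 6 µM median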
#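 System: 68-5-11 XiGFP fibroblast line | Buffer or medium: DMEM containing 5-aza-dC | Compound: Single point | Times: Compounds 3 days, fix/stain 15 min at room temperature | Benchmarks: Positive control ellipticine, 6 µM final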
# CaV13 ICDI inh: Primary screen for inhibitors of IQ motif and Ca2+-dependent inactivation inhibitor domain binding in CACNA1D, Förster resonance energy transfer in living cells, …. HEK cells, CFP/YFP FRET ICDI-IQ, plate reader, 10 min; percent FRET-ratio fall versus neutral wells. inhibition, % at 12.3 µM. 340,000 compounds, 0.098% hits;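 active means mean replicate inhibition of at least 30% and at least 1% of replicates passing that level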;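 further: 0% = median of the neutral control wells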
# The depositor's hits bear a star; ? = inconclusive; · = not tested or not shown. An excerpt weighted towards active compounds, which were near 2% of everything screened.
SMILES,TROY signal inh,LGR2 antag,TWEAK-Fn14 inh,Xi reactivation,CaV13 ICDI inh
O=C(NCCc1cccs1)c1ccc(Cl)cc1,3.4,10.2,58.9*,0.1,-2.8
COc1cccc2sc3ccc(C#CC4(N)CCCCC4)cc3c(=O)c12,-58.3,·,-51.3,0.0,-7.4
COc1ccc2[nH]c3c(c2c1)CCNC3=O,24.7,-12.9,61.2*,0.0,-10.7
O=C(OCc1cc2ccccc2[nH]c1=O)c1ccccn1,-8.5,·,6.7,·,-4.9
COc1cc(NC(=O)Nc2ccccc2)c(OC)cc1NC(=O)CN1CCCCC1,·,·,78.0*,·,-5.2
COc1cc(/C=N/Nc2nc3c(c(=O)n(C)c(=O)n3C)n2Cc2ccccc2)ccc1OC(=O)c1ccco1,42.4,51.4*,71.7*,0.0,-4.2
O=C(Nc1nncs1)c1cccc(S(=O)(=O)N2CCc3ccccc32)c1,12.3,12.2,6.1,0.0,-9.4
CCC(=O)Nc1cccc(C(=O)/C=C/c2ccccc2)c1,8.2,·,64.8*,·,·
O=C(N/N=C1/CCc2ccccc21)C1CC1,-13.3,3.8,-2.4,-0.1,-0.8
Cc1ccc(-n2c(C)cc(/C=C3\SC(=O)NC3=O)c2C)cc1,-48.8,-96.2,-13.4,0.1,-12.7
CCCNC(=O)N1CC2(CN(S(=O)(=O)c3cccc(OC)c3)C2)c2c(n(C)c3cc(OC)ccc23)[C@@H]1CO,·,·,·,0.5,·
S=C1Cc2ccccc2N1,22.3,24.1,72.3*,-0.1,-3.5
Cc1ccnc(NC(=O)c2cccc(S(=O)(=O)N3CCN(c4ccccc4)CC3)c2)c1,49.5,?,71.6*,0.3,-11.6
CCc1cccc(OCC(=O)Nc2ccc(C)c(S(=O)(=O)N3CCCCCC3)c2)c1,39.0,-75.3,50.4*,0.0,-14.6
COc1ccc2[nH]c3c(c2c1)CCN1C(=O)N([C@@H](C)C(=O)NCc2ccc(C)cc2)C(=O)[C@]31C,9.8,86.0*,0.1,·,·
C[C@H]1CN([C@@H](C)CO)S(=O)(=O)c2ccc(-c3ccc(F)cc3)cc2O[C@H]1CN(C)CC1CC1,·,2.5,·,-1.4,·
CC(O)(c1ccc(F)c(F)c1)c1nc(-c2ccc3ccccc3c2)cs1 (configuration not stated),-4.0,-13.8,16.7,-0.1,-11.8
CC1(C)CC(=O)C2=C(C1)NC1=C(C(=O)c3ccccc31)C2c1ccc(Cl)cc1 (configuration not stated),92.7*,16.5,109.3*,0.3,-4.3
CN=c1scc(-c2ccc(F)cc2)n1/N=C/c1ccc(O)c(O)c1,76.3*,74.8*,87.8*,0.8,-4.2
CO[C@@H]1CN(C)C(=O)c2cc(NC(=O)c3cccc(F)c3)ccc2OC[C@@H](C)N(C(C)=O)C[C@@H]1C,·,-6.2,·,0.0,·
CNC[C@@H]1OCCCC[C@@H](C)Oc2ccc(N(C)C)cc2C(=O)N([C@@H](C)CO)C[C@H]1C,·,-12.0,·,-1.0,·
COc1ccc(Cn2cc3c(-c4ccc(F)cc4)nnc-3c3cc(OC)c(OC)cc32)cc1,-33.2,31.1,-202.6,80.5*,-8.4
C[C@H](CO)N1C[C@H](C)[C@H](CN(C)S(C)(=O)=O)Oc2c(NC(=O)NC3CCCCC3)cccc2C1=O,·,-7.8,·,-0.4,·
CC1=C(C(=O)N2CCN(c3cc(C)ccc3C)CC2)C2(CCCCC2)OC1=O,1.4,11.8,-27.1,-0.2,47.1*
COc1ccc(NC(=O)c2ccc(Cl)c(S(=O)(=O)N3CCc4ccccc4C3)c2)cn1,53.2*,34.6,85.6*,·,-5.6
SMILES,TROY signal inh,LGR2 antag,TWEAK-Fn14 inh,Xi reactivation,CaV13 ICDI inh
COc1cccc(C(=O)/C=C/c2ccc(OCC#N)c(OC)c2)c1,0.7,20.9,83.8*,0.4,-5.7
COc1cc2sc3cc(NCC[C@@H]4CCCN4C)ccc3c(=O)c2cc1OC,-112.0,-64.2,-99.1,0.0,36.2*
CC(C)NC(=O)Nc1ccc2c(c1)C(=O)N([C@@H](C)CO)C[C@@H](C)[C@H](CN(C)C(=O)CCCN(C)C)OCCCC[C@@H](C)O2,·,4.3,·,0.4,·
C/C=C/c1ccc(C2[C@@H]3CN(S(=O)(=O)c4cccc(OC)c4)C[C@H]2N3)cc1 (some centres not stated),·,-1.6,·,0.0,·
CC(C)(C)c1cc[n+](/C(C(=S)Nc2ccccc2F)=C(/[O-])c2ccc3c(c2)OCCO3)cc1,-16.2,-31.9,11.9,-0.2,4.8
O=C(Cc1ccccc1)Nc1ccc(NC(=O)c2ccco2)nc1,-91.0,·,-12.8,·,-4.9
